SUMO1 PPI mod: modulators of SUMO1 protein-protein interactions, primary screen, biochemical, uHTS; Small ubiquitin-related modifier 1 (Homo sapiens), P63165; SUMO1 binding to a labelled peptide, TR-FRET, 1 h; inhibition, % at 20 µM; 0.33% of 360,000 active; AID 602429, 2012; in the data active means inhibition above about 37%
Scp1 inh: Scp-1 phosphatase inhibitors, primary screen, biochemical, colorimetric, uHTS; Recombinant Scp1, phosphopeptide, malachite green phosphate absorbance; inhibition, % at 20 µM; 0.88% of 340,000 active;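 active means inhibition above about 50% at 20 µM, limit read from the data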;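 further: plate controls were DMSO wells with enzyme for no effect and wells lacking enzyme for full effect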
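System: truncated SCP-1 phosphatase (76-261aa); medium: Tris acetate buffer pH 5.5 with MgCl2 and Tween-20; incubation: 45 min room-temperature reaction, 5 min colour, 30 min stabiliser; compound: single 20 µM dose, 1% DMSO; reagent: Phosphorylated 17-residue peptide substrate; read-out: % inhibition at 20 µM; technique: colorimetric free-phosphate detection, absorbance 630 nm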
LMPTP block: LMPTP phosphatase inhibitors, primary screen, biochemical, fluorescence intensity, uHTS; AID 651560, 2012; recombinant LMPTP-A, OMFP fluorogenic substrate; 0.22% of 360,000 active; inhibition, % at 20 µM;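 active means compounds that cut the enzyme signal by at least half of the control window in the single-dose screen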;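 further: plate controls were DMSO wells with enzyme plus substrate for no effect and substrate without enzyme for full effect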
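Assay system: LMPTP-A phosphatase enzyme | Input: 0.625 nM enzyme | Also added: Fluorogenic phosphatase substrate OMFP at 400 µM final | Compound dosing: One test concentration per compound, 20 µM, with 3% DMSO overall | Schedule: 50 min enzyme reaction at room temperature, protected from light | Signal: Fluorescence intensity | Benchmarks: no-enzyme and uninhibited controls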
DNMT1 inh: human DNMT1 methyltransferase inhibitors, primary screen, biochemical, molecular beacon, fluorescence, HinP1I cleavage, uHTS. DNA (cytosine-5)-methyltransferase 1 (Homo sapiens), P26358. inhibition (reported as % activation of signal), % at 10 µM. 0.83% of 360,000 active. AID 588458, 2011; in the data active means inhibition above about 50%
STEP block: STEP phosphatase inhibitors, primary screen, biochemical, fluorescence intensity, uHTS; recombinant STEP, OMFP fluorogenic substrate; inhibition, % at 20 µM; 0.25% of 360,000 active;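 active means inhibition at 20 µM, scaled per plate between control wells, above about 37%, limit read from the data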;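 further: 0% = DMSO with enzyme and substrate and 100% = substrate only without enzyme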
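System: isolated STEP enzyme; schedule: 20 min enzyme reaction at room temperature, protected from light; medium: Bis-Tris buffer pH 6.0, 2.5 mM DTT, 0.005% Tween 20; signal: fluorescence, 480/540 nm; dosing: single compound dose of 20 µM, 1% DMSO final; also added: OMFP substrate, 25 µM final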
* marks the source's active call; other numbers are inactive results; x = no result given. Sampled rows, rich in hits. Any-hit rate of the full collection: about 1.7%.

SMILES	SUMO1 PPI mod	Scp1 inh	LMPTP block	DNMT1 inh	STEP block
O=C(Cn1ccc2ccccc2c1=O)NCCC(=O)Nc1cccc(Cl)c1	2	-2	0	0	-1
CN(C(=O)c1cccc(NC(=O)Cc2ccc(NC(=O)C3CCN(C(=O)C4CC4)CC3)cc2)c1)C1CCCCC1	-3	12	0	4	0
Cn1c(N)c(C(=O)COC(=O)c2cc3ccccc3cc2O)c(=O)n(C)c1=O	51*	-19	2	-19	4
Cc1ccc(/C=C/c2nc3sc(C(=O)O)c(C)c3c(=O)[nH]2)cc1[N+](=O)[O-]	16	89*	64*	24	99*
O=C(Nc1ccccc1)NN(C(=O)CCl)c1ccccc1	70*	-1	-2	8	-2
CC(C)c1nc(SCC(=O)Nc2ccc(C(=O)O)cc2)c2c3c(sc2n1)CCCC3	32	17	53*	1	1
COc1ccc(-n2c(-c3ccc(Cl)cc3)c[nH]c2=S)cc1	-2	-1	0	0	0
C/C(=N\NS(=O)(=O)c1ccc(Cl)c([N+](=O)[O-])c1)c1cc2ccccc2o1	-4	-13	60*	8	-2
CCOC(=O)c1ccccc1NC(=O)/C=C/c1cc(OC)c(OC)c(OC)c1	43*	1	-1	-8	-2
CC1CCc2sc(C(=O)NN=C3CCC(c4ccccc4)CC3)cc2C1 (stereo not drawn)	-2	-7	1	6	-1
COc1ccc2nc(SCC(=O)C(C)(C)C)[nH]c2c1	1	-8	1	0	-2
CC(C)Cn1c(=O)[nH]c(=O)c2c(C(F)(F)F)cc(-c3ccccc3)nc21	1	-6	0	9	-2
O=C(O)CCCN1C(=O)/C(=C/c2ccc(-c3nc4ccccc4s3)o2)SC1=S	34	59*	9	104*	62*
CCOc1ccc(CNC(=O)C2CCCN(S(=O)(=O)N3CC(C)CC(C)C3)C2)cc1OC (stereo not drawn)	-2	-6	2	0	1
CC1CCc2[nH]c3ccc(C(=O)N4CCCC(C(F)(F)F)C4)cc3c2C1 (stereo not drawn)	6	0	3	3	6
Cc1ccc(C(C)C)cc1S(=O)(=O)NC1CC(C)(C)NC(C)(C)C1	3	-7	-2	10	-1
O=C(O)CCNc1ccc(NCCC(=O)O)c2c1C(=O)c1ccccc1C2=O	60*	86*	72*	97*	96*
CCOC(=O)C1=C(N)n2c(s/c(=C/c3ccco3)c2=O)=C(C(=O)OC)C1c1ccco1 (stereo not drawn)	4	3	0	12	-1
CCOC(=O)C1CCN(c2c(NCCCN3CCN(Cc4ccccc4)CC3)c(=O)c2=O)CC1	-4	-6	-3	0	0
CN(C)S(=O)(=O)c1cccc(NC(=S)N/N=C/c2ccc(O)c(O)c2O)c1	27	-14	61*	-6	11
COc1ccccc1/C=c1\sc2nc(-c3ccccc3OC)nn2c1=O	-1	-7	0	-17	8
C/C(=N\Nc1cc(C)nc(-c2ccccc2)n1)c1cccc([N+](=O)[O-])c1	48*	-1	2	10	-2
Clc1cccc(Nc2nc(-c3ccncc3)nc3ccccc23)c1	61*	-14	7	-5	4
C[C@@H]1CN([C@@H](C)CO)C(=O)CCCn2nncc2CO[C@@H]1CN(C)S(=O)(=O)c1cccc(C#N)c1	7	x	-2	3	-2
CN1/C(=C/C=C/c2n(C)c3cc([N+](=O)[O-])c([N+](=O)[O-])cc3[n+]2C)C(C)(C)c2ccccc21	-16	x	58*	6	24
C/C(=N\NS(=O)(=O)c1ccc(Cl)c([N+](=O)[O-])c1)c1ccc(C)o1	-3	-2	55*	23	1
COc1cccc2c1C(=O)C=C(C)C2=O	-14	-10	-1	-17	4

Source: PubChem BioAssay (Sanford-Burnham Center for Chemical Genomics)
